For assay [1], the target named is T1, Interstitial collagenase (Homo sapiens, UniProt P03956).
T1 sequence (P03956 whole entry): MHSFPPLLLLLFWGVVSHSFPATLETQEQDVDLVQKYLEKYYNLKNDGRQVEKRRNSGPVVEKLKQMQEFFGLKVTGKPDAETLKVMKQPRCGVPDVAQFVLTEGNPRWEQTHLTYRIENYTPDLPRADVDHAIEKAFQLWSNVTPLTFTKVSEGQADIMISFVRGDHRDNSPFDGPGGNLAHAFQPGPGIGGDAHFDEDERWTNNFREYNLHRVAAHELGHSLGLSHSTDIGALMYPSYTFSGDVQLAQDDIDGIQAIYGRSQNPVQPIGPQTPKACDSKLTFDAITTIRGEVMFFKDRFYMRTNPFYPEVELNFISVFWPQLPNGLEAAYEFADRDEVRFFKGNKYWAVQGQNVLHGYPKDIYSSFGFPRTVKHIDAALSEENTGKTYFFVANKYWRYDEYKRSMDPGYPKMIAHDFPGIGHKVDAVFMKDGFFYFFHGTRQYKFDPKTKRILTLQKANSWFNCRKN
The experiment in a line: Inhibitory activity against matrix metalloprotease-1 (MMP-1)(recombinant human collagenase-1).

Assay [2] concerns the target Disintegrin and metalloproteinase domain-containing protein 17 (Homo sapiens, UniProt P78536). The experiment in a line: Inhibitory activity against tumor necrosis factor alpha converting enzyme (TACE) from human acute monocytic leukemia cell line.
Assay [3] addresses T2, Disintegrin and metalloproteinase domain-containing protein 9 (Homo sapiens, UniProt Q13443).
T2 sequence (Q13443 whole entry): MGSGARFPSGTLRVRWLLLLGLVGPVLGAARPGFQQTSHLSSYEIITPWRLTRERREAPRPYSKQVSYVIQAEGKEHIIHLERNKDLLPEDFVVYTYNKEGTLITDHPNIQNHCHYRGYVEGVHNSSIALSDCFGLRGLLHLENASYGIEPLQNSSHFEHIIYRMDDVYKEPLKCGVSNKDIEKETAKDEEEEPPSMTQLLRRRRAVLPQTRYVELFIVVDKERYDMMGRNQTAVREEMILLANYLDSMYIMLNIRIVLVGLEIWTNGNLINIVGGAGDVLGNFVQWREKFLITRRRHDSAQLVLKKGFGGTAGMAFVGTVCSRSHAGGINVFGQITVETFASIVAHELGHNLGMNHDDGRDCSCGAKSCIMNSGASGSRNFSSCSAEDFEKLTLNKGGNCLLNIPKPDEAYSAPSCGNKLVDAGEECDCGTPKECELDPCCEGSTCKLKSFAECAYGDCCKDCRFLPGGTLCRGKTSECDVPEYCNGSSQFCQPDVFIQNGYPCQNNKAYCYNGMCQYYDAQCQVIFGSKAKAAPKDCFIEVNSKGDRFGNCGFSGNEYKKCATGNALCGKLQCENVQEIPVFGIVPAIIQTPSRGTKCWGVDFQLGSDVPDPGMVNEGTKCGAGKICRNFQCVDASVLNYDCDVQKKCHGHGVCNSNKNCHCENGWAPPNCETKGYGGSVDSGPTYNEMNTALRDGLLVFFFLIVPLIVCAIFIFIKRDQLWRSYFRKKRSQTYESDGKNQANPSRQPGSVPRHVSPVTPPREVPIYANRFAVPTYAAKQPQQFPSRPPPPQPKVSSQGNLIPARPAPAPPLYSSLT
Put plainly: Inhibition of the heparin binding epidermal growth factor (HB-EGF) release from fibrosarcoma HT1080 transfectants expressing […] (AP) tagged HB-EGF stimulated by 12-O-tetradecanoylphorbol 13-acetate(TPA). The essentials: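 HT-1080 transfectants in MEM/10% FCS seeded at 2 × 10⁵ cells/well, grown 24 h, PBS-washed, preincubated 30 min with compound in MEM containing 1% DMSO. Stimulated with TPA (60 nM) for 60 min. Supernatant heated 10 min at 65 °C to kill endogenous phosphatases, then incubated 2 h with p-nitrophenyl phosphate (1 mg/mL) in 1 M diethanolamine, pH 9.8; A405. IC50 from a concentration series.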

Assay [4] addresses Matrix metalloproteinase-9 (Homo sapiens, UniProt P14780). Put plainly: Inhibitory activity against matrix metalloprotease-9 (MMP-9)(gelatinase-B).
Assay [5] deals with Stromelysin-1 (Homo sapiens, UniProt P08254). The experiment in a line: Inhibitory activity against matrix metalloprotease-3 (MMP-3)(stromelysin-1). Put shortly: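 Recombinant human MMP-3 activated with 1 mM p-aminophenylmercuric acetate, 1 h, 37 °C. Compound in 50 mM Tris, 150 mM NaCl, 10 mM CaCl2, 0.05% Brij-35, pH 7.5, preincubated with enzyme 10 min at 37 °C. Fluorescence-quenched peptide substrate added, 2 h at 37 °C; Ex/Em 320/405 nm. Ki from percent inhibition and substrate Km.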
Sequence of Stromelysin-1 (P08254 whole entry): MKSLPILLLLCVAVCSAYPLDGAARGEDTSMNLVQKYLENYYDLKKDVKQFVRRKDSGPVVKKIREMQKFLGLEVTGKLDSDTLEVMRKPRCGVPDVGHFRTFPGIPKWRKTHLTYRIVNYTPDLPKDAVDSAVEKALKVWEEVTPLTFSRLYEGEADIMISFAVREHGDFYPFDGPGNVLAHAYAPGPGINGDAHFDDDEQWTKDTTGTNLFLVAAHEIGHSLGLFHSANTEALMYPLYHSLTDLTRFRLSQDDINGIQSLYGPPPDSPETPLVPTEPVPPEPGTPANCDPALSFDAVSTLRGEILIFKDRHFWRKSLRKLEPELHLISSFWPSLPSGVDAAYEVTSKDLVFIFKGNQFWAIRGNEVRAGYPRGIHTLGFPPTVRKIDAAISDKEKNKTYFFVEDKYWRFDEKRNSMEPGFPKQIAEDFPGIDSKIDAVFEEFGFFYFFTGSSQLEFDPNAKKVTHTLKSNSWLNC

Some results are limits rather than exact numbers.

Sequence of Matrix metalloproteinase-9 (P14780 whole entry): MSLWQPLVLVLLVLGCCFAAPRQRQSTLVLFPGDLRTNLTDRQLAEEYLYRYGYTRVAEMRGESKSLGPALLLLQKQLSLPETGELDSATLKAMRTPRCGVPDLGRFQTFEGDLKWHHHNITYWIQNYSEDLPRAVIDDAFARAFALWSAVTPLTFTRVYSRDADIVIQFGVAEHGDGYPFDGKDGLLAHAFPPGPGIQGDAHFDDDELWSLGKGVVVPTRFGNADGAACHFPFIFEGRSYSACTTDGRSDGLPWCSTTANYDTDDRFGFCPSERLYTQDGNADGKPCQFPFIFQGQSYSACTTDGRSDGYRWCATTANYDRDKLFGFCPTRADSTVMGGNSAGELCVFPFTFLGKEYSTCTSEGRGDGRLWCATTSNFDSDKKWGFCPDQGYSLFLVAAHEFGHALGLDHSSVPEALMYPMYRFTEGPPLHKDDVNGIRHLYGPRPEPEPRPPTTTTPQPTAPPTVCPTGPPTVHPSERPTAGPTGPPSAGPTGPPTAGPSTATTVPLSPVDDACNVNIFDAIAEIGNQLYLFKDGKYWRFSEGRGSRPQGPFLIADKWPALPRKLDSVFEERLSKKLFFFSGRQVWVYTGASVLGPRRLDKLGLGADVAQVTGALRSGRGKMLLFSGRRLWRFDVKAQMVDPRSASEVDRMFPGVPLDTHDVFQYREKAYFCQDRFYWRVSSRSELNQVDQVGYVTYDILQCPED
Sequence of Disintegrin and metalloproteinase domain-containing protein 17 (P78536 whole entry, the tested form may be a part): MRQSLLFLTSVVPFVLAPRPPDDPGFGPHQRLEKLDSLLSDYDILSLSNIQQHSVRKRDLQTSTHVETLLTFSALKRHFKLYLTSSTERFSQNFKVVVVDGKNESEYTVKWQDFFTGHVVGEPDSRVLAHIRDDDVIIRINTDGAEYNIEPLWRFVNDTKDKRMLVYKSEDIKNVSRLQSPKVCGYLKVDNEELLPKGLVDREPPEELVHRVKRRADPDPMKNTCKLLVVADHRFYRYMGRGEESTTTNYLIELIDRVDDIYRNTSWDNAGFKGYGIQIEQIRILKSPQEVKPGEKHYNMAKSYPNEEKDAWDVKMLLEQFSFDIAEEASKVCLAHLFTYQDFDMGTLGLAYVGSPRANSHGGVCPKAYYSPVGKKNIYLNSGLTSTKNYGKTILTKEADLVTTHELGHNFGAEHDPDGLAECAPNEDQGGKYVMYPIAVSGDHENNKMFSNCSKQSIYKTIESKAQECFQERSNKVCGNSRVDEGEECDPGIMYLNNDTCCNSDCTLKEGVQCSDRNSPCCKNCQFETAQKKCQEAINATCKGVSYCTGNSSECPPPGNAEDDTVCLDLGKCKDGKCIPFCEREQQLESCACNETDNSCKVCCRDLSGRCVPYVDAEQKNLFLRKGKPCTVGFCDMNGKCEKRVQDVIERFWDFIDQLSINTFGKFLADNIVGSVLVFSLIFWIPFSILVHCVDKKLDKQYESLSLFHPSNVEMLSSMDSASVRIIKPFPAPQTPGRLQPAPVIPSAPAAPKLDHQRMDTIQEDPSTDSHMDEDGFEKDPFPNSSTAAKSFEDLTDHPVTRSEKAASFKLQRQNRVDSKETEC

For the compound `CCOP(=O)(c1ccc(OC)cc1)N1Cc2cc(N)ccc2CC1C(=O)NO` (stereo not given), the Ki (as a rule, a measure of affinity in units of concentration, obtained from inhibition or displacement) in assay [1] came out at 10.7 nM; in assay [2] it was 37.4 nM; in assay [4], 11 nM; in assay [5], 12.3 nM. The IC50 – broadly, the concentration that inhibits the measured activity by half – in assay [3] is 190 nM.

Turning to `CCOP(=O)(c1ccncc1)N1Cc2ccccc2CC1C(=O)NO` (stereo not given), the Ki came out at 17.4 nM in assay [1], 777 nM in assay [2], 278 nM in assay [4] and 190 nM in assay [5]. This compound also returned an IC50 in assay [3] of 2600 nM.

For the compound `CCOP(=O)(c1ccc(OC)cc1)N1Cc2[nH]c3ccccc3c2CC1C(=O)NO` (stereo not given), the Ki in assay [1] is 2.02 nM; in assay [2] it was 2.2 nM; in assay [4] it was 1.13 nM; in assay [5] it was 2.04 nM. The IC50 in assay [3] came to 800 nM.

As to `CCOP(=O)(c1ccc(OC)cc1)N1Cc2nccnc2CC1C(=O)NO` (stereo not given), the Ki in assay [1] was 7.8 nM; in assay [2], 13.7 nM; in assay [4] it was 7 nM; in assay [5], 10.7 nM. In assay [3], this compound registered an IC50 of 560 nM.

`CCOCCOc1ccc(P(=O)(OCC)N2Cc3ccccc3CC2C(=O)NO)cc1` (stereo not given): the Ki in assay [1] was more than 850 nM; in assay [2] it was 2.98 nM; in assay [4], 14.2 nM; in assay [5], 29.6 nM. Moreover, the IC50 in assay [3] was 70 nM.

For the compound `CCOP(=O)(c1cccs1)N1Cc2ccccc2CC1C(=O)NO` (stereo not given), the Ki in assay [1] is 18.7 nM; in assay [2], 59.6 nM; in assay [4], 59.2 nM; in assay [5] it was 67 nM. The same compound had an IC50 in assay [3] of 890 nM.

Take `CCOCCOP(=O)(c1ccc(OC)cc1)N1Cc2ccccc2CC1C(=O)NO` (stereo not given): the Ki in assay [1] amounted to 6.75 nM; in assay [2], 18.9 nM; in assay [4], 6.36 nM; in assay [5] it was 5.43 nM. The same compound gave an IC50 in assay [3] of 510 nM.

The values are drawn from ChEMBL document CHEMBL1135723, “New type of metalloproteinase inhibitor: design and synthesis of new phosphonamide-based hydroxamic acids” (J Med Chem, 2002).
